These results are taken from ChEMBL document CHEMBL3769370, “Synthesis and SAR of 4-methyl-5-pentylbenzene-1,3-diol (MPBD), produced by Dictyostelium discoideum” (2016).

The structures appear in SMILES notation. Activity calls are given as the source filed them. No cut-off for these calls is given here.

Format in all cases: functional
Test [1] concerns Bacillus subtilis. The test can be described thus: Antibacterial activity against Bacillus subtilis at 100 mM after 16 to 24 hrs by disk diffusion assay. The settings on record: for zone of inhibition at 100000 µM: read-out: DIZ. In outline:
(§1)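 Bacteria grown in Lysogeny broth (LB), spread on LB or lactose peptone (LP) agar, and plates dried 10 min. 6 mm filter-paper disks placed, five per plate, at least 3 cm apart. Each disk loaded with a 100 mM solution of compound. Incubation 16–24 h at 37 °C. Zone of clearance around each disk inspected and photographed.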

Test [2] deals with Escherichia coli. The test can be described thus: Antibacterial activity against Escherichia coli at 100 mM after 16 to 24 hrs by disk diffusion assay. The settings on record: for zone of inhibition at 100000 µM: read-out: DIZ. An outline of the steps:
as §1

The subject of test [3] is Bacillus subtilis. Briefly: Antibacterial activity against Bacillus subtilis at 50 mM after 16 to 24 hrs by disk diffusion assay. Conditions: read-out: DIZ. An outline of the steps: (§2)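 Positive-control disks loaded with 50 mM ampicillin solution. Bacteria grown in LB and spread on LB or LP agar, with plates dried 10 min before disks were placed. Disks were 6 mm filter paper, five per plate spaced at least 3 cm apart. Plates held at 37 °C for 16–24 h, then the clearance zone was checked and photographed.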
(In general: A growth-free zone around the sample is the usual read-out of agar diffusion tests.)

For test [4], the system named is Escherichia coli. Briefly: Antibacterial activity against Escherichia coli at 50 mM after 16 to 24 hrs by disk diffusion assay. Conditions: read-out: DIZ. In outline: as §2

For the compound `CCCCCc1cc(O)cc(O)c1CC`, the results for the zone of inhibition at 100000 µM in the test on Bacillus subtilis [1] and with Escherichia coli [2] were 1 mm and 4 mm, respectively.

With `CC1(C)S[C@@H]2[C@H](NC(=O)[C@H](N)c3ccccc3)C(=O)N2[C@H]1C(=O)O` [AMPICILLIN], the zone of inhibition at 50000 µM with Bacillus subtilis [3] and with Escherichia coli [4] was 7 mm each time.

Turning to `CCCCCc1cc(O)cc(O)c1C`, the zone of inhibition at 100000 µM in the test on Bacillus subtilis [1] is 1 mm; in the test with Escherichia coli [2] it was 5 mm.

For `CCCCCc1cc(OC)cc(OC)c1C`, the outcome in the test on Bacillus subtilis [1] and in the test with Escherichia coli [2] was inactive.

`CCCCCc1cc(O)ccc1C`: the zone of inhibition at 100000 µM in the test on Bacillus subtilis [1] and with Escherichia coli [2] was 1 mm throughout.

For the compound `CCCCCc1cc(O)cc(O)c1CCC`, the zone of inhibition at 100000 µM with Bacillus subtilis [1] and in the test with Escherichia coli [2] was 4 mm in each case.
